ChEMBL document CHEMBL4359895, “Discovery and biological evaluation of darolutamide derivatives as inhibitors and down-regulators of wild-type AR and the mutants” (Eur J Med Chem, 2019)
Active and inactive are the calls of the source. The rule behind the calls is not given here.

How the values were obtained:
[1] = AUC (0 to t) in Sprague-Dawley rat 30 mg/kg, po measured up to 24 hrs by LC-MS/MS analysis; assay type: ADME, organism-based; set-up: dose 30 mg/kg, time < 24 hr, route oral; conditions: in vivo
In short: (§1)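 Rats dosed orally at 30 mg/kg, compound formulated in 10% DMA / 90% PEG200. Plasma levels followed over time to build concentration-time curves, from which T1/2, Tmax, Cmax and AUC were derived.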

[2] = Plasma concentration in Sprague-Dawley rat 30 mg/kg, po measured up to 24 hrs by LC-MS/MS analysis; assay type: ADME, organism-based; in short: as §1
LNCaP [3] = assay: Inhibition of AR mRNA level in human LNCAP cells at 5 to 30 uM incubated for 24 hrs by qRT-PCR analysis; assay type: functional, cell-based
In short: (§2)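 LNCaP, VCaP and 22Rv1 cells treated with DMSO or compounds for 24 h. AR-full and AR-V7 mRNA measured by qRT-PCR and normalised to GAPDH. Mean ± SD, n = 3, compared with DMSO by two-tailed t test.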

VCaP [4] = assay: Antitumor activity against castration-resistant human VCaP cells xenografted in BALB/c mouse assessed as tumor growth inhibition at 30 mg/kg, po administered for 40 days; assay type: functional; conditions: 960 h, read-out: TGI
In short: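 Castration-resistant VCaP xenografts grown in male BALB/c nude mice. Animals dosed once daily for 40 days alongside a vehicle group. Tumor volume tracked over time, with tumor weights taken at end. Reported as tumor growth inhibition, mean ± SEM, N = 8-9 per group.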

CWR22R [5] = assay: Inhibition of AR splice variant 7 mutant gene expression in human 22Rv1 cells at 10 to 40 uM incubated for 24 hrs by qRT-PCR analysis; assay type: functional, cell-based; in short: as §2
CWR22R [6] = assay: Inhibition of AR protein expression in human 22Rv1 cells at 10 to 40 uM incubated for 24 hrs by Western blot analysis; assay type: functional, cell-based
In short: (§3)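 LNCaP, VCaP and 22Rv1 cells grown in medium with 10% (v/v) FBS. Treated with compounds or DMSO for 24 h. AR-full and AR splice-variant protein then assessed by western blot.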

VCaP [7] = assay: Inhibition of AR splice variant 7 mutant expression in human VCaP cells at 10 to 40 uM incubated for 24 hrs by Western blot analysis analysis; assay type: functional, cell-based; in short: as §3
LNCaP [8] = assay: Inhibition of AR protein expression in human LNCAP cells at 5 to 30 uM incubated for 24 hrs by Western blot analysis; assay type: functional, cell-based; in short: as §3
CWR22R [9] = assay: Inhibition of AR splice variant 7 mutant expression in human 22Rv1 cells at 10 to 40 uM incubated for 24 hrs by Western blot analysis analysis; assay type: functional, cell-based; in short: as §3
VCaP [10] = assay: Inhibition of AR mRNA level in human VCaP cells at 10 to 40 uM incubated for 24 hrs by qRT-PCR analysis; assay type: functional, cell-based; in short: as §2
CWR22R [11] = assay: Inhibition of AR mRNA level in human 22Rv1 cells at 10 to 40 uM incubated for 24 hrs by qRT-PCR analysis; assay type: functional, cell-based; in short: as §2
LNCaP [12] = assay: Induction of androgen receptor splice variant 7 mutant degradation in human LNCAP cells at 30 uM incubated upto 26 hrs in presence of bortezomib by Western blot analysis; assay type: functional, cell-based
LNCaP [13] = assay: Inhibition of AR splice variant 7 mutant gene expression in human LNCAP cells at 5 to 30 uM incubated for 24 hrs by qRT-PCR analysis; assay type: functional, cell-based; in short: as §2
CWR22R [14] = assay: Inhibition of AR splice variant 7 mutant expression in human 22Rv1 cells at 10 to 30 uM incubated for 24 hrs by Western blot analysis analysis; assay type: functional, cell-based; in short: as §3
CWR22R [15] = assay: Inhibition of AR splice variant 7 mutant gene expression in human 22Rv1 cells at 10 to 30 uM incubated for 24 hrs by qRT-PCR analysis; assay type: functional, cell-based; in short: as §2
LNCaP [16] = assay: Inhibition of AR mRNA level in human LNCAP cells at 5 to 20 uM incubated for 24 hrs by qRT-PCR analysis; assay type: functional, cell-based; in short: as §2
LNCaP [17] = assay: Inhibition of AR protein expression in human LNCAP cells at 5 to 20 uM incubated for 24 hrs by Western blot analysis; assay type: functional, cell-based; in short: as §3
CWR22R [18] = assay: Inhibition of AR protein expression in human 22Rv1 cells at 10 to 30 uM incubated for 24 hrs by Western blot analysis; assay type: functional, cell-based; in short: as §3
LNCaP [19] = assay: Inhibition of AR splice variant 7 mutant gene expression in human LNCAP cells at 5 to 20 uM incubated for 24 hrs by qRT-PCR analysis; assay type: functional, cell-based; in short: as §2
LNCaP [20] = assay: Inhibition of AR splice variant 7 mutant expression in human LNCAP cells at 5 to 20 uM incubated for 24 hrs by Western blot analysis analysis; assay type: functional, cell-based; in short: as §3
CWR22R [21] = assay: Inhibition of AR mRNA level in human 22Rv1 cells at 10 to 30 uM incubated for 24 hrs by qRT-PCR analysis; assay type: functional, cell-based; in short: as §2
VCaP [22] = assay: Inhibition of AR splice variant 7 mutant gene expression in human VCaP cells at 10 to 30 uM incubated for 24 hrs by qRT-PCR analysis; assay type: functional, cell-based; in short: as §2
VCaP [23] = assay: Inhibition of AR mRNA level in human VCaP cells at 10 to 30 uM incubated for 24 hrs by qRT-PCR analysis; assay type: functional, cell-based; in short: as §2

SMILES: C[C@@H](Cn1ccc(-c2ccc(C#N)c(Cl)c2)n1)Nc1ncnc2nc[nH]c12
- AUC(0-t) at 24 h [1]: 7280 ng·h/mL
- Cmax [2]: 2650 ng/mL
- inhibition (LNCaP [3]): Active
- inhibition in vivo at 30 mg/kg (VCaP [4]): 64.7%
- inhibition (CWR22R [5]): Active
- inhibition (CWR22R [6]): Active
- inhibition (VCaP [7]): Active
- inhibition (LNCaP [8]): Active
- inhibition (CWR22R [9]): Active
- inhibition (VCaP [10]): Active
- inhibition (CWR22R [11]): Active
- Activity (LNCaP [12]): inactive
- inhibition (LNCaP [13]): Active

SMILES: C[C@@H](Cn1ccc(-c2ccc(C#N)c(Cl)c2)n1)Nc1cccc2ncccc12
- inhibition (CWR22R [14]): Active
- inhibition (CWR22R [15]): Active
- inhibition (LNCaP [16]): Active
- inhibition (LNCaP [17]): Active
- inhibition (CWR22R [18]): Active
- inhibition (LNCaP [19]): Active
- inhibition (LNCaP [20]): Active
- inhibition (CWR22R [21]): Active
- inhibition (VCaP [22]): Active
- inhibition (VCaP [23]): Active
